# Screening data: PubChem, Johns Hopkins Ion Channel Center
# Shown are actives, neighbours in structure and some others; about 2.9% of the full set was active somewhere.
# TRPC6 inhibitor: blocks the mouse TRPC6 cation channel | Q61143 | HEK293-TRPC6, membrane potential dye, ACh-evoked depolarization; stronger effect = lower value | B-score at 10 µM | 1.1% of 310,000 active;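 active = B-score under library mean minus 3 SD, initial fluorescence not abnormally high, positive integrated signal ratio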;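 note: B-score derived from integrated fluorescence ratio over the kinetic read; more negative B-score means stronger inhibition of depolarization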
# Target sequence (Q61143 whole entry, looked up): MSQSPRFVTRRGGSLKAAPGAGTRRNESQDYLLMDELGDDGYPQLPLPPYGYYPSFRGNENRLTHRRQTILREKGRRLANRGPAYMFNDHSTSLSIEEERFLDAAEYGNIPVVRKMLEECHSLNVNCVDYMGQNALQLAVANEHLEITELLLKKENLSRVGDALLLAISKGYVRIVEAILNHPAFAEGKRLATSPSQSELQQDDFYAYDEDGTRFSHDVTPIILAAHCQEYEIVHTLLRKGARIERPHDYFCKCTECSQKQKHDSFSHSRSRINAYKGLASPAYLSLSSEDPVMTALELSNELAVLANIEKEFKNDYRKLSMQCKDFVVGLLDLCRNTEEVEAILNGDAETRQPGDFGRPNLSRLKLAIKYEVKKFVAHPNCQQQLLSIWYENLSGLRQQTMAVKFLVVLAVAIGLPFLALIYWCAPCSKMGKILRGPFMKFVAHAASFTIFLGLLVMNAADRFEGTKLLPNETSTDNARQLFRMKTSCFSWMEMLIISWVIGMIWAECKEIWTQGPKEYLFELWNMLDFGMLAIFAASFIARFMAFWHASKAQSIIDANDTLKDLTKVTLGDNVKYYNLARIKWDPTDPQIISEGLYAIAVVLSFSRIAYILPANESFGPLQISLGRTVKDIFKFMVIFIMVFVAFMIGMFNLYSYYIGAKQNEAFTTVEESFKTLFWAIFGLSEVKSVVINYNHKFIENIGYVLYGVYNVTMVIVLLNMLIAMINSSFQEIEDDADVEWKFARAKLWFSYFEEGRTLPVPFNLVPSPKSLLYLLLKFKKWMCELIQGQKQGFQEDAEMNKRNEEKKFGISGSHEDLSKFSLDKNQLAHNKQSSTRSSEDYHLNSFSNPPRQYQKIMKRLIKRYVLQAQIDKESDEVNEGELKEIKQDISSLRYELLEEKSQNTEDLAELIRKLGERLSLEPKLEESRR
# TRPC6 activator: activates the mouse TRPC6 cation channel; Q61143; HEK293-TRPC6 membrane potential dye fluorescence; stronger effect = higher value; B-score at 10 µM; 0.13% of 310,000 active;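 active = B-score of the integrated fluorescence ratio above library mean plus 3 SD, and starting fluorescence ratio within library mean plus 5 SD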;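 note: higher score means more depolarization so channel activation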
# TRPC4 act: activators of mouse TRPC4 channel. Q9QUQ5. HEK293 TRPC4beta/mu-opioid, Fluo4 calcium fluorescence; stronger effect = higher value. B-score at 10 µM. 0.49% of 310,000 active. AID 2237;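 active = B-score above 5 SD of library B-scores, and initial fluorescence ratio not above library mean plus 5 SD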;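 note: positive B-score marks a calcium rise read as TRPC4 activation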
#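 Test system: HEK293 cells stably co-expressing mouse TRPC4beta and mu-opioid receptor | Schedule: Fluo4 dye loading 45 min at room temperature, 110 s recording | Measured by: Kinetic Fluo4 calcium fluorescence, 5 s baseline at 1 Hz | Evaluation: B score of integrated ratio | Controls: Buffer (low) and maximal DAMGO (high)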
# Kir21 block: blocks the mouse Kir2.1 inward-rectifier potassium channel; P35561; HEK293-Kir2.1, FluxOR thallium flux fluorescence; stronger effect = lower value; B-score at 10 µM; 0.85% of 310,000 active;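 active = fluorescence ratio B-score at or below minus 3 SD of library scores, with starting-brightness B-score within 2 SD, cut at about -4.2 in these data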;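 note: channel flux triggered by added potassium and thallium sulfate stimulus; B-score of peak minus minimum fluorescence over baseline after thallium stimulus; more negative B-score means stronger Kir2.1 block with less thallium influx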
# TRPC4 block: inhibitors of mouse TRPC4 channel; HEK293 TRPC4beta/mu-opioid, DAMGO-evoked Fluo4 calcium flux; stronger effect = lower value; 0.39% of 300,000 active; B-score at 10 µM; Q9QUQ5;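 active = B-score over 3 SD under the library average, no early fluorescence shift, positive overall ratio signal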
#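 Material: HEK293 cells with stable TRPC4beta plus mu-opioid receptor expression; probe or stimulus: DAMGO in two steps, submaximal then maximal; technique: Fluo4 calcium fluorescence by kinetic imaging, 5 s 1 Hz baseline; measure: integrated fluorescence ratio relative to baseline, converted to per-well B score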
# TRPC4 PAM: TRPC4 (mouse) allosteric potentiation; Q9QUQ5; HEK293 TRPC4beta/mu-opioid, DAMGO EC20, Fluo-4 Ca2+ flux; stronger effect = higher value; B-score at 10 µM; 0.42% of 310,000 active; AID 2227;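 active = B-score of calcium response area above 5 SD of library B-scores, with initial fluorescence ratio within 5 SD of library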;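 note: B-score of integrated fluorescence ratio over time as area under calcium response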
# * marks the source's active call; other numbers are inactive results; i = inactive.
SMILES,TRPC6 inhibitor,TRPC6 activator,TRPC4 act,Kir21 block,TRPC4 block,TRPC4 PAM
COc1cc(CNCc2cccc3ccccc23)cc(OC)c1,i,i,i,-4.7*,i,i
COc1ccc(NC(=O)N2CCC(c3nc(-c4cccs4)no3)CC2)cc1,i,i,i,1.47,i,i
Cc1cc(C(=O)NC(C)Cc2ccccc2)cc(C)c1[N+](=O)[O-] (stereo not given),i,i,i,0.87,i,i
O=C(N/N=C/c1sc2ccccc2c1O)c1ccccc1,i,i,i,-5.83,i,i
CC(C)(C)c1cc(C(=O)CCN2CCOCC2)cc(C(C)(C)C)c1O,i,i,i,0.64,i,11*
Cc1[nH]n(-c2ccccc2)c(=O)c1/C=N/NC(=O)c1ccc(O)cc1O,i,i,i,-0.77,i,i
C=CCC1(C(=O)NCCO)CCN(C(=O)OC(C)(C)C)CC1,i,i,i,1.23,i,i
CN(CCNC(=O)c1ccc(CS(=O)(=O)c2ccc(Br)cc2)o1)CCc1ccccc1,i,i,i,-4.89*,i,i
Cc1cccc(C(=O)N2CCN(Cc3nc4sc5c(c4c(=O)[nH]3)CCCC5)CC2)c1,i,i,i,0.67,i,i
O=C(Nc1cccnc1)C1CC(=O)N(c2ccc(F)cc2)C1 (stereo not given),i,i,i,-0.25,i,i
CC(C)Cn1c(-c2cccs2)nc2ccccc21,i,i,i,-4.54*,i,i
CCOC(=O)c1c(NC(=O)C2CCCCC2C(=O)O)sc2c1CCCCC2 (stereo not given),i,i,i,2.44,-7*,i
CCN(CC(=O)NC1CCS(=O)(=O)C1)S(=O)(=O)c1cc(C)ccc1C (stereo not given),i,i,i,-0.59,i,i
CC(=O)c1ccc(OCCCC(=O)N2CCN(S(=O)(=O)c3cc(C)ccc3C)CC2)cc1,i,i,i,-2.03,i,i
c1ccc2c3c([nH]c2c1)C(C1CCCCC1)N(Cc1ncc[nH]1)CC3 (stereo not given),i,i,i,-4.62*,i,i
O=[N+]([O-])c1cc(C(F)(F)F)ccc1N1CCCNCC1,i,i,83*,-0.58,i,42*
O=C(CN1Cc2ccccc2C1=O)Nc1ccc2c(c1)OCCO2,i,i,i,0.47,i,i
CCN(CC)S(=O)(=O)c1ccc(OC)c(NC(=O)c2ccc(-n3cncn3)c([N+](=O)[O-])c2)c1,i,i,i,-1,i,i
Cc1ccc(C)c(N(C(=O)c2snc(C(N)=O)c2N)C(C(=O)NCC2CCCO2)c2ccc(C)o2)c1 (stereo not given),i,i,i,-0.15,-7*,i
CC1CN(c2nc3c(c(=O)n(Cc4ccc(Cl)c(Cl)c4)c(=O)n3C)n2C)CC(C)O1 (stereo not given),i,i,i,-3.54,i,14*
CCCOc1ccc(/C=N/NC(=O)c2ccc3c(c2)OCO3)c(OCCC)c1,i,i,i,2.94,i,i
CCN1/C(=C/c2sc(-c3ccccc3C)c[n+]2C)Sc2ccccc21,i,i,i,-7.61*,i,i
C=CCNCC(=O)N1N=C(c2ccc3ccccc3c2)CC1c1ccc(OC)cc1 (stereo not given),i,i,i,-4.32*,i,i
COc1ccc(CNCC(O)(c2ccccc2)c2ccc(F)cc2)cc1 (stereo not given),i,i,i,-7.05*,i,i
O=S(=O)(Nc1nc2ccccc2nc1NCC1CCCO1)c1cccc(Cl)c1 (stereo not given),i,i,i,0.43,i,i
SMILES,TRPC6 inhibitor,TRPC6 activator,TRPC4 act,Kir21 block,TRPC4 block,TRPC4 PAM
COc1ccc(N2C3=C(CC4=C2CC(C)(C)CC4=O)C(=O)CC(C)(C)C3)cc1,i,i,i,-5.13*,i,i
CCOC(=O)c1c(C)n(-c2ccc(C)cc2)c2ccc(OCC(O)CNCCCO)cc12 (stereo not given),i,i,i,-2.71,i,i
CCCCCCNC(=O)CNC(=S)N(Cc1cccs1)C1CCCCC1,i,i,i,1.04,i,i
Cc1cc(OCC(O)CN)ccc1Cl (stereo not given),i,i,143*,0.18,i,i
O=C(NCCCN1CCCC1=O)c1ccc(NS(=O)(=O)c2ccccc2)cc1,i,i,i,-1.24,i,i
COc1ccc(CNCCC(c2ccc(F)cc2)c2ccc(OC)cc2)cc1 (stereo not given),i,i,i,-8.95*,i,i
COc1ccc(CCC(=O)Nc2ccc(C)c([N+](=O)[O-])c2)cc1,i,i,i,1.25,i,i
O=C1Cc2ccccc2Sc2cc(OCCCN3CCCCC3)ccc21,i,i,i,-8.68*,i,i
Cc1ccc(CNC(=O)c2cc3c(=O)n4ccccc4nc3n(Cc3ccco3)c2=N)cc1,i,i,i,-0.83,i,i
COc1ccc(CNC(=O)CSc2ncn[nH]2)cc1OC,i,i,i,-0.04,i,i
CCOC(=O)C(NC(C)=O)(NC(C)C)C(F)(F)F (stereo not given),i,i,i,-1.34,i,i
Cc1onc(-c2c(F)cccc2Cl)c1C(=O)Nc1c(C)n(C)n(-c2ccccc2)c1=O,i,i,i,-0.2,i,i
C=CCN(C(=O)CCC(=O)Nc1cc(C)on1)C(C(=O)NC1CCCC1)c1ccc(CC)cc1 (stereo not given),i,i,i,0,i,i
O=S(=O)(NCc1csc(-c2cccs2)n1)c1cccc(C(F)(F)F)c1,i,i,i,-11.4*,i,i
Oc1ccc(CN2CCCCC2)c2cccnc12,i,i,i,-1.35,i,i
CC(C)(C)c1ccc(C(=O)N2CCC(=O)N(C(COCc3ccccc3)Cc3ccccc3)CC2)cc1 (stereo not given),i,i,50*,-2.84,i,i
CCOc1cc(/C=C2\COc3ccccc3C2=O)cc(Br)c1OCC(=O)N(C)C,i,i,i,-4.98*,i,i
COc1ccc(S(=O)(=O)N2CCCC2CNC(=O)C(=O)NCc2ccco2)cc1 (stereo not given),i,i,i,0.61,i,i
O=C(c1cccc(S(=O)(=O)N2CCN(c3ccc(F)cc3)CC2)c1)N1CCCC(C(F)(F)F)C1 (stereo not given),i,i,i,0.92,i,i
C=CCc1ccc(OCCCNCc2ccccc2)c(OC)c1,i,i,i,-8.02*,i,i
Cc1ccc(CNCC(O)(c2ccc(F)cc2)c2ccc(F)cc2)cc1,i,i,i,-4.13,i,i
Nc1nsc2ccccc12,i,i,i,-5.12*,i,i
CCOc1cc(CN2CCCC(C(=O)c3cccc(C(F)(F)F)c3)C2)ccc1O (stereo not given),i,i,i,-0.7,-7*,i
CCn1c(N2CCN(C(=S)NCCc3ccccc3)CC2)nc2ccccc21,i,i,87*,-0.82,i,i
